# According to PubChem BioAssay AID602154 (Broad Institute, 2011):
# Activity calls are given as the source filed them.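 How the source made its calls: active means compounds reducing DiI-HDL uptake fluorescence after washout, with fitted AC50 at most twice the top tested dose; inconclusive means flat partial inhibition of 30 to 70% or a poor fit; inactive means the rest.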
# Molecular target: Scavenger receptor class B member 1 (Mus musculus) (UniProt Q61009)
# Assay: DiI-HDL uptake after washout and recovery – ldlA[mSR-BI] CHO cells, fluorescence, mechanism study for SR-BI HDL uptake inhibitor project, late-stage follow-up (AID 602154)
# How it was run: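 Assay system: SR-BI-overexpressing LDL-receptor-null CHO cells; Medium: BSA (fatty acid-free) and HEPES uptake buffer; Probe or stimulus: DiI-labelled HDL, 10 µg/mL, during uptake step; Schedule: 2 h compound, 4 h washout, 3 h DiI-HDL; Measured by: DiI fluorescence, 550/595 nm, bottom read.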
# Scavenger receptor class B member 1 (Mus musculus), sequence (Q61009 whole entry, looked up): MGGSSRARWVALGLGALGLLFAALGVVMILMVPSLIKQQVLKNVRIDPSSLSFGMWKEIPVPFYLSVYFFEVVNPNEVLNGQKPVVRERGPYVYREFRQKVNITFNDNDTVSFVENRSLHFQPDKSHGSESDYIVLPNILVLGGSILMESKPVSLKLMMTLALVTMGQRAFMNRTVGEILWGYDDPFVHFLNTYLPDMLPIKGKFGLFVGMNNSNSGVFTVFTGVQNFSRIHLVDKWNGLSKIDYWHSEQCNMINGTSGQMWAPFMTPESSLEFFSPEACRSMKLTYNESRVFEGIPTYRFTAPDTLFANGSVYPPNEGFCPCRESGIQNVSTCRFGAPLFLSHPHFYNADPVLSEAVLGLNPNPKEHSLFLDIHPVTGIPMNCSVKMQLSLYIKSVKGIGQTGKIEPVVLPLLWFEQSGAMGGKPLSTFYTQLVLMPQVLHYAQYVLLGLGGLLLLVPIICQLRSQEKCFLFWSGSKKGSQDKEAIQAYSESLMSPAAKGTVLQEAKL
row,AC50,Compound
1,0.598 nM,CCCCCCC1CCC/C1=N\NC(N)=S (stereo not drawn)
2,860 nM,COCC(=O)N1CCc2cc(-c3csc(NC(=O)c4cc(OC)cc(OC)c4)n3)ccc21
3,> 70000 nM (inactive),C[C@H](C(=O)NC1CCCC1)N(C(=O)Cn1nnc(-c2ccc3c(c2)OCO3)n1)C1CCCCC1
